Paper PMC4101887 (Cancer investigation, 2011)
Each block holds one compound with its values, some of them ahead of it.

Key:
[1] = Multiple-dose plasma pharmacokinetics of lonafarnib; type: in vivo, human; details: for AUC / Cmax / Tmax / half-life: human, plasma, oral; for AUC: Lonafarnib AUC (τ), 12 hour dosing interval; for Cmax: Lonafarnib Cmax; for Tmax: Lonafarnib Tmax (median); for half-life: Lonafarnib T½
Outline: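 Patients with advanced cancer took oral drug twice daily with food continuously, plus 30 min IV gemcitabine on days 1, 8, 15 of 28-day cycles. The evening dose was withheld on […]. Plasma was sampled on day 15 of cycles 1 and 2, pre-dose and to 24 h. LC-MS/MS had LLOQ 5.00 ng/mL.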

[2] = Plasma pharmacokinetics of gemcitabine; type: in vivo, human; details: for effect of multiple doses of lonafarnib on the pharmacokinetics of gemcitabine: Day 15 versus Day 1; for Tmax / AUC / Cmax: human, plasma, intravenous; for Cmax: Gemcitabine Cmax
farnesyl transferase = farnesyl transferase (Homo sapiens, UniProt P49354+P49356); assay: Prelamin A accumulation in buccal mucosal cells; type: in vivo; details: buccal mucosal swabs, cycle 1 day 15 versus day 1; 10 of 17 samples
[3] = lonafarnib 100 mg BID+gemcitabine 750 mg/m2, cycle 1 day 15, n=4
[4] = lonafarnib 100 mg BID+gemcitabine 750 mg/m2, cycle 2 day 15, n=3
[5] = lonafarnib 100 mg BID+gemcitabine 1000 mg/m2, cycle 1 day 15, n=3
[6] = lonafarnib 200 mg BID+gemcitabine 600 mg/m2, cycle 2 day 15, n=4

AUC [1, 3]: 6000 ng·h/mL
AUC [1, 4]: 6030 ng·h/mL
AUC [1, 5]: 8200 ng·h/mL
AUC [1, 6]: 14500 ng·h/mL
Cmax [1, 3]: 717 ng/mL
Cmax [1, 4]: 757 ng/mL
Cmax [1, 5]: 1010 ng/mL
Cmax [1, 6]: 1880 ng/mL
Tmax [1, 3]: 5 h
Tmax [1, 4]: 4 h
Tmax [1, 5]: 4 h
Tmax [1, 6]: 5 h
half-life [1, 3]: 5.21 h
half-life [1, 4]: 3.5 h
half-life [1, 5]: 3.8 h
half-life [1, 6]: 4.78 h
90% confidence interval for the AUC(τ) point estimate, Cycle 2 Day 15 to Cycle 1 Day 15 ([1]; log-transformed data): 76.2–145%
AUC(τ) point estimate, Cycle 2 Day 15 compared to Cycle 1 Day 15 ([1]; log-transformed data): 105%
mean total body clearance (CL/F), range over dose levels ([1]; twice daily multiple doses with weekly gemcitabine): 163 to 594 mL/min
effect of multiple doses of lonafarnib on the pharmacokinetics of gemcitabine [2]: no apparent effect
effect of multiple doses of lonafarnib on the pharmacokinetics of gemcitabine ([2]; listed as lonafarnib): no important effect
samples showing prelamin A accumulation after treatment (farnesyl transferase): 59%
Compound: NC(=O)N1CCC(CC(=O)N2CCC([C@H]3c4ncc(Br)cc4CCc4cc(Cl)cc(Br)c43)CC2)CC1 [Lonafarnib]

Tmax ([2]; 600 mg/m2, Gemcitabine Tmax (median), lonafarnib 200 mg BID+gemcitabine 600 mg/m2, cycle 1 Day 1 (gemcitabine alone), n=6): 0.38 h
AUC ([2]; 750 mg/m2, Gemcitabine AUC (τ), lonafarnib 100 mg BID+gemcitabine 750 mg/m2, cycle 1 Day 1 (gemcitabine alone), n=4): 5380 ng·h/mL
Tmax ([2]; 750 mg/m2, Gemcitabine Tmax (median), lonafarnib 100 mg BID+gemcitabine 750 mg/m2, cycle 1 Day 1 (gemcitabine alone), n=4): 0.5 h
Tmax ([2]; 750 mg/m2, Gemcitabine Tmax (median), lonafarnib 150 mg BID+gemcitabine 750 mg/m2, cycle 1 Day 1 (gemcitabine alone), n=2): 0.25 h
Tmax ([2]; 1000 mg/m2, Gemcitabine Tmax (median), lonafarnib 100 mg BID+gemcitabine 1000 mg/m2, cycle 1 Day 1 (gemcitabine alone), n=2): 0.38 h
AUC ([2]; Gemcitabine AUC (τ), lonafarnib 100 mg BID+gemcitabine 750 mg/m2, cycle 1 Day 15 (with lonafarnib), n=4): 7890 ng·h/mL
AUC ([2]; Gemcitabine AUC (τ), lonafarnib 100 mg BID+gemcitabine 1000 mg/m2, cycle 1 Day 15 (with lonafarnib), n=3): 5060 ng·h/mL
AUC ([2]; Gemcitabine AUC (τ), lonafarnib 200 mg BID+gemcitabine 600 mg/m2, cycle 1 Day 15 (with lonafarnib), n=7): 4970 ng·h/mL
Cmax ([2]; lonafarnib 100 mg BID+gemcitabine 750 mg/m2, cycle 1 Day 15 (with lonafarnib), n=4): 15000 ng/mL
Cmax ([2]; lonafarnib 100 mg BID+gemcitabine 1000 mg/m2, cycle 1 Day 15 (with lonafarnib), n=3): 9800 ng/mL
Cmax ([2]; lonafarnib 200 mg BID+gemcitabine 600 mg/m2, cycle 1 Day 15 (with lonafarnib), n=7): 11200 ng/mL
Tmax ([2]; Gemcitabine Tmax (median), lonafarnib 100 mg BID+gemcitabine 750 mg/m2, cycle 1 Day 15 (with lonafarnib), n=4): 0.5 h
Tmax ([2]; Gemcitabine Tmax (median), lonafarnib 100 mg BID+gemcitabine 1000 mg/m2, cycle 1 Day 15 (with lonafarnib), n=3): 0.25 h
Tmax ([2]; Gemcitabine Tmax (median), lonafarnib 200 mg BID+gemcitabine 600 mg/m2, cycle 1 Day 15 (with lonafarnib), n=7): 0.25 h
Compound: Nc1ccn([C@@H]2O[C@H](CO)[C@@H](O)C2(F)F)c(=O)n1 [Gemcitabine]
